# Screening data as filed in PubChem BioAssay.
# Scp-1 inhibitor – blocks human Scp-1 phosphatase activity; Recombinant Scp1, phosphopeptide, malachite green phosphate absorbance; inhibition, % at 20 µM; actives 0.88% (n = 340,000); AID 493091;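 active = inhibition above about 50% at 20 µM, limit read from the data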;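 also: plate controls were DMSO wells with enzyme for no effect and wells lacking enzyme for full effect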
# Target sequence (Q9GZU7 76-261 limits assumed): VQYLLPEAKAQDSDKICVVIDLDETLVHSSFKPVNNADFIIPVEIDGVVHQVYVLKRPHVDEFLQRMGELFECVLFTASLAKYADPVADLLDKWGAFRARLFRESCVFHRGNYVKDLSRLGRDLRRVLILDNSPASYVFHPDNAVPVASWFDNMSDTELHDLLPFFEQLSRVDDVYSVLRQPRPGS
#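 Test system: SCP-1 catalytic domain; Buffer or medium: Acidic Tris acetate buffer with magnesium and detergent; Also added: Phosphorylated 17-residue peptide substrate; Compound: single 20 µM dose, 1% DMSO; Schedule: enzyme reaction 45 min at room temperature, colour 5 min, stabilisation 30 min; Signal: Phosphate-binding colour reagent, absorbance read at 630 nm.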
# LMPTP block – blocks human LMPTP phosphatase. P24666. recombinant LMPTP-A, OMFP fluorogenic substrate, fluorescence intensity. inhibition, % at 20 µM. actives 0.22% (n = 360,000). AID 651560;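 active = compounds that cut the enzyme signal by at least half of the control window in the single-dose screen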;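 also: plate controls were DMSO wells with enzyme plus substrate for no effect and substrate without enzyme for full effect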
# Target sequence (P24666 whole entry, looked up): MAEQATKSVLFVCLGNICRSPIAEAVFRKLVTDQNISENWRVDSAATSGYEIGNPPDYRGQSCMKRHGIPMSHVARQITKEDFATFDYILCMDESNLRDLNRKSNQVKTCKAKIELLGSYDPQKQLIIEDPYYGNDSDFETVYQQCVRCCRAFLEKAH
#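 material = LMPTP-A | quantity = 0.625 nM enzyme | reagent = OMFP substrate, 400 µM final | buffer or medium = Bis-Tris pH 6.0, DTT, detergent | detection = endpoint fluorescence intensity from OMFP dephosphorylation | dosing = single 20 µM dose | read-out basis = % inhibition relative to no-enzyme and uninhibited control wells | control set = no-enzyme and uninhibited controls | timing = 50 min at room temperature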
# DNMT1 inh – DNMT1 (human) enzyme inhibition; DNMT1 molecular beacon, Hinp1I cleavage, fluorescence; inhibition (reported as % activation of signal), % at 10 µM; actives 0.83% (n = 360,000); P26358; in the data active = inhibition above about 50%
# STEP inh – blocks human striatal-enriched tyrosine phosphatase; inhibition, % at 20 µM; actives 0.25% (n = 360,000); recombinant STEP, OMFP fluorogenic substrate, fluorescence; P54829;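 active = inhibition at 20 µM, scaled per plate between control wells, above about 37%, limit read from the data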;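 also: 0% = DMSO with enzyme and substrate and 100% = substrate only without enzyme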
#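 Assay system: isolated STEP enzyme. Buffer or medium: pH 6.0 Bis-Tris with DTT and Tween 20. Also added: fluorogenic phosphatase substrate OMFP at 25 µM final. Dosing: 20 µM, 1% DMSO. Timing: 20 min reaction, room temperature, in the dark. Measured by: fluorescence intensity, excitation 480 nm, emission 540 nm. Evaluation: normalized % inhibition.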
# SUMO1-SIM PPI – alters human SUMO1 binding to SIM partners | inhibition, % at 20 µM | AID 602429 | SUMO1 binding to a labelled peptide, TR-FRET, 1 h | actives 0.33% (n = 360,000) | P63165; in the data active = inhibition above about 37%
# Target sequence (P63165 whole entry, looked up): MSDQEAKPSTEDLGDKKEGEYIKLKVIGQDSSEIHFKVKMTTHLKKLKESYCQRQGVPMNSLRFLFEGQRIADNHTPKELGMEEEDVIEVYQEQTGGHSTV
# Active calls of the source: *; . = no result given; + = active, no number. Compounds with a hit are over-represented: about 1.7% of the library has one in this group of screens.
SMILES,Scp-1 inhibitor,LMPTP block,DNMT1 inh,STEP inh,SUMO1-SIM PPI
CCCCn1c(NC(C)=O)c(C#N)c2nc3ccccc3nc21,-1,1,-18,1,12
COc1ccc([C@H]2C(C#N)=C([S-])N[C@](C)(O)[C@@H]2[n+]2ccccc2)cc1,-8,49*,47,-1,-34
COC(=O)c1c(NC(=O)COC(=O)c2ccccc2O)sc2c1CCCCC2,-5,-1,15,2,4
COc1ccc([C@H]2[C@H](C(=O)C(C)(C)C)N3N=Cc4ccccc4C3[C@]23N=C(c2ccccc2)OC3=O)cc1 (stereo partly specified),-10,1,-3,0,3
Cn1c2ccccc2c(=O)c2c(=O)n(-c3ccccc3)c(C3CCCCC3)nc21,2,2,12,9,9
Cc1ccc(-c2cnc(C(O)c3ccc(Cl)c(Cl)c3)[nH]2)cc1 (stereo unspecified),.,0,5,0,0
Cc1ccc(C(C)NC(=O)C2CCCC2)cc1C (stereo unspecified),-1,-2,-4,2,2
CC(C)CC1=C/C(=C/c2ccc(-c3ccccc3)o2)C(=O)O1,15,4,92*,4,14
CCn1c(=NC(=O)c2ccc(S(=O)(=O)N3CCOCC3)cc2)sc2cccc(OC)c21,-13,2,-7,-3,43*
COc1ccc(C=NNc2ccc(S(=O)(=O)Nc3ccccc3C(=O)O)cc2[N+](=O)[O-])c(OC)c1,-5,52*,13,6,56*
COc1ccc(-c2cc3c(=O)n(CC(=O)N4CCCC4)ncn3n2)cc1,-8,1,14,-1,58*
O=C(NN1C(=O)/C(=C/C=C/c2ccco2)SC1=S)c1ccncc1,72*,45,84*,55*,101*
COC(=O)c1cccc(F)c1C(=O)c1cccc2ccccc12,-21,3,-2,3,-14
CCCNC(=O)C1(C)CCN(C(=O)c2cc(F)cc(F)c2)C1 (stereo unspecified),.,0,-2,0,-1
CCOc1cccc(=O)c2c(C)n(Cc3ccccc3)c(C)c12,-7,-2,-3,0,-1
N#Cc1c(NC(=O)Cn2c(=O)oc3ccccc32)oc(-c2ccccc2)c1-c1ccccc1,-12,5,-10,-3,41*
CCCCCCCC(=O)N1CCN(c2cc3c(cc2F)c(=O)c(C(=O)O)cn3CC)CC1,-4,9,-1,3,0
Cc1ccccc1C1=C/C(=C(\SS/C(C(=O)c2ccc(OCC(=O)O)c(Cl)c2Cl)=C2\C=C(c3ccccc3C)SS2)C(=O)c2ccc(OCC(=O)O)c(Cl)c2Cl)SS1,10,73*,47,15,116*
O=C(N/N=C/C(Br)=C/c1ccccc1)c1ccncc1,-11,0,-5,-2,-28
CCn1cc(C(=O)O)c(=O)c2cnc(N3CCN(C(=S)Nc4ccccc4Cl)CC3)nc21,2,51*,0,5,8
O=C(COC(=O)c1ccc([N+](=O)[O-])s1)c1ccc[nH]1,15,1,50*,-6,14
CCN1C(=O)/C(=C/C=C2/Sc3ccc4ccccc4c3N2CCO)SC1=S,-16,-1,12,0,41*
O=C(Cn1cnc2sc(-c3ccccc3)cc2c1=O)NCc1ccco1,71*,-1,-4,-1,-9
CCCCn1c(NC(=O)c2ccco2)c(S(=O)(=O)c2ccc(C)cc2)c2nc3ccccc3nc21,-3,6,35,-2,42*
COc1ccc([C@@H]2C[C@H]3[C@@H](CN2S(=O)(=O)c2ccccc2)C(=O)C[C@@H](c2ccccc2F)N3S(=O)(=O)c2ccc(C)cc2)cc1,.,1,-2,0,5
SMILES,Scp-1 inhibitor,LMPTP block,DNMT1 inh,STEP inh,SUMO1-SIM PPI
COc1ccc(CCCc2nnc(SCc3nc4ccccc4c(=O)[nH]3)n2C)c(C)c1,-7,-1,2,4,2
COc1ccc(C(O)c2nc(-c3ccc(N(C)C)cc3)cs2)cc1 (stereo unspecified),.,0,-11,-7,-1
NC1=NC2OC(CO)C(O)C2O1 (stereo unspecified),.,-3,-5,-3,0
COc1ccc2c(COC(=O)CC3Sc4ccccc4NC3=O)cc(=O)oc2c1 (stereo unspecified),3,3,-1,-1,-1
CC(=O)Nc1sc(C)c(C)c1C(=O)OCCOc1ccccc1,-11,1,-4,-2,14
COc1ccccc1OCCSc1nc2ccccc2n1CC(N)=O,-9,0,-2,-2,4
COc1ccccc1CNC(=O)CN1C(=O)NC2(CCCCCCC2)C1=O,-8,-1,0,-3,3
CC(/C=C1\N=C(SCc2ccccc2Cl)SC1=O)=C\c1ccccc1,-5,2,101*,-2,0
c1cncc(-c2nc3ccccc3s2)c1,-1,0,2,0,48*
Cc1ccsc1/C=N/NC(=O)CO,1,-1,0,2,-6
CN(Cc1ccccc1)C(=O)CSc1nc2cc(C(=O)N3CCC(C(N)=O)CC3)ccc2c(=O)n1-c1ccccc1,1,.,.,.,.
CC(C)(C)N1C(=O)Cc2c1nc(N)c1c(N)nc(N3CCCCC3CO)c(C#N)c21 (stereo unspecified),9,28,6,12,50*
c1ccc(-c2cc(NCCN3CCCCC3)c3ccccc3n2)cc1,1,90*,44,-4,-10
O=C(C1CCC(=O)N(C2CC2)C1)N1CCC(Oc2cccc(C(F)(F)F)c2)CC1 (stereo unspecified),-7,1,5,-1,6
C=CC(=O)NCC1OCCc2ccccc21 (stereo unspecified),1,0,1,-2,0
CCC(=O)Nc1ccc(C(=O)COC(=O)c2nc3nccc(C)n3n2)cc1,72*,46,109*,5,25
CCCCn1c(NS(=O)(=O)c2ccccc2)c(S(=O)(=O)c2ccc(C)cc2)c2nc3ccccc3nc21,-11,25,80*,2,48*
Cc1ccc2nc(-c3cccc(Br)c3)c(Cc3cccc(Cl)c3)n2c1,.,1,-3,-2,9
C#CCOCCOCCOCCNc1nc(N2CCN(C(=O)CCCCCCCCCCNC(=O)[C@H]([C@@H](C)CC)n3cc(CCCCN=C(N)N)nn3)CC2)nc(N2CCN(C(=O)CCCCCCCCCCNC(=O)[C@@H]([C@H](C)O)n3cc(C)nn3)CC2)n1,35,9,-108,6,86*
COc1ccc(C2C=CC(=O)CC2)c(OC)c1 (stereo unspecified),.,0,.,.,3
Cc1nc(S/C(=C/c2ccc(-c3cc(Cl)ccc3C)o2)C(=O)O)n[nH]1,17,3,-2,3,69*
CSc1ccccc1NC(=O)CN(C)C(=O)Cc1c(F)cccc1Cl,4,-2,1,-2,4
NC1=C(Br)C(=O)c2ncccc2C1=O,2,4,63*,5,-23
Cc1ccc(-c2nn(-c3ccc(F)cc3)cc2C(=O)N2CCN(C3CCS(=O)(=O)C3)CC2)cc1 (stereo unspecified),-5,-1,-1,-2,-4
